The record followed here is ChEMBL document CHEMBL1154719, “Click chemistry: studies on the synthesis of novel fluorous tagged triazol-4-yl substituted quinazoline derivatives and their biological evaluation--theoretical and experimental validation” (2010).

Common to all, as to assay type: functional
Test [1] relates to Diutina rugosa. Description: Antifungal activity against Candida rugosa NCIM 3462 at 50 ug/ml after 48 hrs by agar cup diffusion method. The conditions noted are these: NCIM 3462, 48 h, read-out: DIZ. The procedure, abridged: (§1)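 Amphotericin-B reference at 50 per ml in the agar cup assay on potato dextrose agar. Plates were spread with 0.5 ml of a week-old fungal culture, incubated at 28 °C for 48 h, and inhibition zone diameter was read in mm. Acetone served as the negative control.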

The subject of test [2] is Aspergillus flavus. The experiment in a line: Antifungal activity against Aspergillus flavus MTCC 277 at 50 ug/ml after 48 hrs by agar cup diffusion method. The conditions noted are these: MTCC 277, 48 h, read-out: DIZ. The procedure, abridged:
as §1

Test [3] has as its system Saccharomyces cerevisiae. Description: Antifungal activity against Saccharomyces cerevisiae MTCC 36 at 50 ug/ml after 48 hrs by agar cup diffusion method. The conditions noted are these: MTCC 36, 48 h, read-out: DIZ. The procedure, abridged: as §1
Test [4] has as its system Rhizopus arrhizus. Description: Antifungal activity against Rhizopus oryzae MTCC 262 at 50 ug/ml after 48 hrs by agar cup diffusion method. To be noted: MTCC 262, 48 h, read-out: DIZ. The procedure, abridged:
as §1

In test [5] the test system is Candida albicans. The experiment in a line: Antifungal activity against Candida albicans MTCC 227 at 50 ug/ml after 48 hrs by agar cup diffusion method. The conditions noted are these: MTCC 227, 48 h, read-out: DIZ. The procedure, abridged:
as §1

Test [6] deals with Aspergillus niger. Description: Antifungal activity against Aspergillus niger MTCC 1344 at 50 ug/ml after 48 hrs by agar cup diffusion method. To be noted: MTCC 1344, 48 h, read-out: DIZ. The gist of the method:
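Agar cup diffusion on potato dextrose agar plates. 0.5 ml of a week-old A. niger culture spread over the solidified agar, then test solutions added to cups. Acetone served as negative control and amphotericin-B as positive control. Plates kept at 28 °C for 48 h. Read-out was inhibition zone diameter in mm.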

For another test, the system named is Staphylococcus aureus. The experiment in a line: Antibacterial activity against Staphylococcus aureus MTCC 96 by broth dilution method. The procedure, abridged:
(§2)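 MIC by broth dilution in nutrient broth. Test bacteria were kept on nutrient agar slants and subcultured in Petri dishes before testing.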

The subject of another test is Pseudomonas aeruginosa. Description: Antibacterial activity against Pseudomonas aeruginosa MTCC 741 by broth dilution method. The procedure, abridged:
as §2

In test [7] the test system is Saccharomyces cerevisiae. The experiment in a line: Antifungal activity against Saccharomyces cerevisiae MTCC 36 at 30 ug/ml after 48 hrs by agar cup diffusion method. The conditions noted are these: MTCC 36, 48 h, read-out: DIZ. The gist of the method: (§3)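 Agar cup diffusion on autoclaved potato dextrose agar plates. Each plate was spread with 0.5 ml of a week-old culture, and test solutions at 30 and 100 per ml were added to cups. Plates were held at 28 °C for 48 h, and inhibition zone diameters were read in mm. Acetone served as the solvent control and amphotericin-B as the reference.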

Test [8] concerns Aspergillus flavus. Description: Antifungal activity against Aspergillus flavus MTCC 277 at 30 ug/ml after 48 hrs by agar cup diffusion method. To be noted: MTCC 277, 48 h, read-out: DIZ. The procedure, abridged: as §3
In test [9] the test system is Aspergillus niger. Description: Antifungal activity against Aspergillus niger MTCC 1344 at 30 ug/ml after 48 hrs by agar cup diffusion method. To be noted: MTCC 1344, 48 h, read-out: DIZ. The gist of the method: as §3
In test [10] the test system is Diutina rugosa. Description: Antifungal activity against Candida rugosa NCIM 3462 at 100 ug/ml after 48 hrs by agar cup diffusion method. The conditions noted are these: NCIM 3462, 48 h, read-out: DIZ. The gist of the method:
as §3

The next test has as its system Bacillus subtilis. Description: Antibacterial activity against Bacillus subtilis MTCC 441 by broth dilution method. The procedure, abridged:
as §2

Test [11] has as its system Rhizopus arrhizus. The experiment in a line: Antifungal activity against Rhizopus oryzae MTCC 262 at 30 ug/ml after 48 hrs by agar cup diffusion method. To be noted: MTCC 262, 48 h, read-out: DIZ. The procedure, abridged: as §3
Test [12] concerns Aspergillus niger. The experiment in a line: Antifungal activity against Aspergillus niger MTCC 1344 at 100 ug/ml after 48 hrs by agar cup diffusion method. The conditions noted are these: MTCC 1344, 48 h, read-out: DIZ. The gist of the method: as §3
The subject of test [13] is Candida albicans. The experiment in a line: Antifungal activity against Candida albicans MTCC 227 at 100 ug/ml after 48 hrs by agar cup diffusion method. The conditions noted are these: MTCC 227, 48 h, read-out: DIZ. The gist of the method: as §3
Test [14] concerns Staphylococcus epidermidis. The experiment in a line: Antibacterial activity against Staphylococcus epidermidis MTCC 435 by broth dilution method. The gist of the method:
as §2

The test system of test [15] is Rhizopus arrhizus. The experiment in a line: Antifungal activity against Rhizopus oryzae MTCC 262 at 100 ug/ml after 48 hrs by agar cup diffusion method. To be noted: MTCC 262, 48 h, read-out: DIZ. The gist of the method:
as §3

The subject of test [16] is Diutina rugosa. The experiment in a line: Antifungal activity against Candida rugosa NCIM 3462 at 30 ug/ml after 48 hrs by agar cup diffusion method. The conditions noted are these: NCIM 3462, 48 h, read-out: DIZ. The procedure, abridged: as §3
Test [17] concerns Saccharomyces cerevisiae. Description: Antifungal activity against Saccharomyces cerevisiae MTCC 36 at 100 ug/ml after 48 hrs by agar cup diffusion method. To be noted: MTCC 36, 48 h, read-out: DIZ. The procedure, abridged:
as §3

The test system of test [18] is Aspergillus flavus. The experiment in a line: Antifungal activity against Aspergillus flavus MTCC 277 at 100 ug/ml after 48 hrs by agar cup diffusion method. To be noted: MTCC 277, 48 h, read-out: DIZ. The gist of the method:
as §3

For the next test, the system named is Escherichia coli. The experiment in a line: Antibacterial activity against Escherichia coli MTCC 443 by broth dilution method. The procedure, abridged: as §2
Test [19] has as its system Candida albicans. The experiment in a line: Antifungal activity against Candida albicans MTCC 227 at 30 ug/ml after 48 hrs by agar cup diffusion method. To be noted: MTCC 227, 48 h, read-out: DIZ. The procedure, abridged: as §3

Each structure is given as a SMILES string. Converted amounts (≈) assume the structure as drawn.

For the compound `C[C@@H]1[C@H](O)[C@@H](C)/C=C/C=C/C=C/C=C/C=C/C=C/C=C/[C@H](O[C@@H]2O[C@H](C)[C@@H](O)[C@H](N)[C@@H]2O)C[C@@H]2O[C@](O)(C[C@@H](O)C[C@@H](O)[C@H](O)CC[C@@H](O)C[C@@H](O)CC(=O)O[C@H]1C)C[C@H](O)[C@H]2C(=O)O` [AMPHOTERICIN B], the zone of inhibition at 50 µg/mL with Diutina rugosa [1] was found to be 22 mm; with Aspergillus flavus [2], 25 mm; with Saccharomyces cerevisiae [3], 22 mm; in the test on Rhizopus arrhizus [4], 24 mm; with Candida albicans [5], 23.5 mm; in the test on Aspergillus niger [6], 25 mm.

With `C#CCn1c(-c2ccccc2)nc2ccccc2c1=O`, the minimal inhibitory concentration (MIC) with Staphylococcus aureus came out at 37.5 µg/mL (≈ 144 µM); against Pseudomonas aeruginosa, 37.5 µg/mL (≈ 144 µM); in the test on Bacillus subtilis it was 37.5 µg/mL (≈ 144 µM); in [14], 37.5 µg/mL (≈ 144 µM); in the test on Escherichia coli, 75 µg/mL (≈ 288 µM). The zone of inhibition at 30 µg/mL is 9 mm in the test with Saccharomyces cerevisiae [7]; 9 mm in the test with Aspergillus flavus [8]; 7 mm in the test with Aspergillus niger [9]; 8 mm in the test with Rhizopus arrhizus [11]; 8 mm in the test on Diutina rugosa [16]; 7 mm with Candida albicans [19]. The zone of inhibition at 100 µg/mL in the test on Diutina rugosa [10] was 12 mm; with Aspergillus niger [12], 10 mm; with Candida albicans [13], 10 mm; with Rhizopus arrhizus [15], 12 mm; in the test with Saccharomyces cerevisiae [17], 12 mm; in the test with Aspergillus flavus [18], 12 mm.
